Results: ChEMBL document CHEMBL1150796, “A novel fluorescence intensity screening assay identifies new low-molecular-weight inhibitors of the gp41 coiled-coil domain of human immunodeficiency virus type 1” (Antimicrob Agents Chemother, 2007)
Square brackets hold non-standard residues; d marks the D form. Peptide text beside a SMILES is read from it. Aib = CC(C)(N)C(=O)O

Experiments:
[1] = test system: Human immunodeficiency virus 1; assay: Antiviral activity against HIV1 assessed as inhibition of fusion of gp160 expressing human HeLa cells and CCR5-expressing Tat-long terminal repeat luciferase reporter cells; format: functional, organism-based; details: Human immunodeficiency virus 1, HeLa
Procedure, shortened: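 Cell-cell fusion run by a collaborating lab: HeLa effector cells with inducible gp160 expression were mixed with CCR5-expressing Tat-LTR-luciferase reporter cells, and syncytium formation was scored. DMSO in cell culture was capped at 1%.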

[2] = Inhibition of HIV1 gp41 by metallopeptide-based fluorescence assay; set-up: species or system Human immunodeficiency virus 1
Procedure, shortened: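 HR1 coiled-coil metallopeptide receptor [Fe(II)(env2.0)3]2+ (7.2 μM final) was mixed with LY-labelled HR2 probe C18-Aib-LY (1 μM) and 20 μM inhibitor in 25 mM Tris, 25 mM sodium acetate pH 7.0, 0.01% Tween 20, 4% DMSO. Inhibitor displacement relieved quenching; fluorescence was read at ex 425/em 540 nm. Signal was taken as primary/control scan ratio and Ki derived from binding equations.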

[3] = Inhibition of HIV1 gp41 by metallopeptide-based fluorescence assay using dose response study; set-up: species or system Human immunodeficiency virus 1
Procedure, shortened: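 Competitive dose-response with 7.2 μM Fe(II) HR1 metallopeptide receptor and 1 μM C18-Aib-LY probe across varying inhibitor concentrations. Buffer was pH 7.0 Tris/acetate with 0.01% Tween 20 and 4% DMSO; read at ex 425/em 540 nm, relative to free-probe maximum. Curves were fit to equations 5 and 8 for Ki; three independent experiments, mean ± SD.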

[4] = test system: Human immunodeficiency virus 1; assay: Antiviral activity against HIV1 assessed as syncytium inhibition by cell-cell fusion assay; format: functional, organism-based
Procedure, shortened: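 HIV-1 fusion run as a cell-cell assay: HeLa effector cells with inducible gp160 expression were paired with CCR5-expressing reporter cells carrying Tat-responsive LTR-luciferase, with luciferase as the read-out. DMSO in culture was capped at 1%.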

[5] = test system: Human immunodeficiency virus 1; assay: Antiviral activity against HIV1 assessed as six-helix bundle formation assay; format: functional

Row | IC50 [1] [µM] | Ki [2] [µM] | Ki [3] [µM] | SMILES | IC50 [4] [µM] | IC50 [5] [µM]
1 | 8 | 1.15 | 1.51 | O=C(O)c1ccc(NC(=O)c2cccc(Cc3cccc4cccnc34)c2)c(Cc2cccc(F)c2)c1 |  | 
2 | 8 | 1.2 | 1.34 | O=C(O)c1ccc(NC(=O)c2cccc(Cc3ccc(F)cc3)c2)c(Cc2cccc([N+](=O)[O-])c2)c1 |  | 
3 |  |  |  | O=C(O[C@@H]1Cc2c(O)cc(O)cc2O[C@H]1c1cc(O)c(O)c(O)c1)c1cc(O)c(O)c(O)c1 (single isomer, unassigned) [GALLOCATECHIN GALLATE] | 4.32 | 
4 |  |  |  | O=C(O[C@@H]1Cc2c(O)cc(O)cc2O[C@@H]1c1cc(O)c(O)c(O)c1)c1cc(O)c(O)c(O)c1 [EPIGALOCATECHIN GALLATE] |  | 19.9

Row | SMILES | IC50 [1] [µM] | Ki [2] [µM] | Ki [3] [µM] | IC50 [4] [µM] | IC50 [5] [µM]
5 | CC[C@H](C)[C@H](NC(=O)[C@H](CC(C)C)NC(=O)[C@H](CO)NC(=O)[C@@H](NC(=O)[C@H](Cc1ccc(O)cc1)NC(=O)[C@H](CC(N)=O)NC(=O)C(C)(C)NC(=O)[C@@H](NC(=O)[C@H](CCC(=O)O)NC(=O)[C@H](CCCNC(=N)N)NC(=O)[C@H](CC(=O)O)NC(=O)[C@H](Cc1c[nH]c2ccccc12)NC(=O)[C@H](CCC(=O)O)NC(=O)C(C)(C)NC(=O)[C@H](Cc1c[nH]c2ccccc12)NC(=O)[C@@H](NC(=O)[C@H](CCSC)NC(C)=O)[C@@H](C)O)[C@@H](C)CC)[C@@H](C)O)C(=O)N[C@@H](CS)C(N)=O (Ac-MTW[Aib]EWDREI[Aib]NYTSLIC-NH2) |  | 0.6 | 0.8 |  | 
